Active and inactive are the calls of the source. The calls are words filed in the database; no cut-off is given here.
How the values were obtained:
[1] = Disruption of retional-induced bacterially expressed MBP-tagged RBP4-TTR (unknown origin) protein-protein interaction measured by d2 dye based HTFR assay; parameters: species or system Homo sapiens
[2] = target: T1, Transthyretin (Homo sapiens, UniProt P02766); test: Binding affinity to human plasma TTR tetramer assessed as displacement of diclofenac-coupled FITC by fluorescence polarization assay; type: cell-free
[3] = Solubility of the compound at pH 7.4 in PBS; type: physicochemical
Summary of the method: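 Kinetic solubility in PBS, pH 7.4. Values above 200 μM are capped at the top assay concentration, 200 μM.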

[4] = target: CYP3A4 (Homo sapiens, UniProt P08684); test: (§1) Inhibition of CYP3A4 (unknown origin) at 10 uM relative to control; type: ADME
Sequence of CYP3A4 (P08684 whole entry): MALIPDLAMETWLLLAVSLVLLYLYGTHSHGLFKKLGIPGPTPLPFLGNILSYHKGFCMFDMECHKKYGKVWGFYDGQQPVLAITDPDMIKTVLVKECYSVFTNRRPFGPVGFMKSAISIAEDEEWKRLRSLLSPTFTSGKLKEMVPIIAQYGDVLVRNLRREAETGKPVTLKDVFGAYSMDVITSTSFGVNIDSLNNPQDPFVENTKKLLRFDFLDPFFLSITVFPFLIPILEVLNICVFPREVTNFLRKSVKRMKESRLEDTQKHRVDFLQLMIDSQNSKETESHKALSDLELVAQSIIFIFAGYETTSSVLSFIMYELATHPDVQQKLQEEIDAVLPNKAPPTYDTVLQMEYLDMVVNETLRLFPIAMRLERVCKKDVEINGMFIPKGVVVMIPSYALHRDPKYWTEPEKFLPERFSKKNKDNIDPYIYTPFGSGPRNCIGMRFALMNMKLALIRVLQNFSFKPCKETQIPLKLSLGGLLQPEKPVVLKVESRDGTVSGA

[5] = target: Retinol-binding protein 4 (Homo sapiens, UniProt P02753); test: Displacement of [3H]-all trans retinol from human urine biotinylated RBP4 incubated for 16 hrs measured by Scintillation Proximity Assay
[6] = target: CYP2C19 (Homo sapiens, UniProt P33261); test: (§2) Inhibition of CYP2C19 (unknown origin) at 10 uM relative to control; type: ADME
Sequence of CYP2C19 (P33261 whole entry): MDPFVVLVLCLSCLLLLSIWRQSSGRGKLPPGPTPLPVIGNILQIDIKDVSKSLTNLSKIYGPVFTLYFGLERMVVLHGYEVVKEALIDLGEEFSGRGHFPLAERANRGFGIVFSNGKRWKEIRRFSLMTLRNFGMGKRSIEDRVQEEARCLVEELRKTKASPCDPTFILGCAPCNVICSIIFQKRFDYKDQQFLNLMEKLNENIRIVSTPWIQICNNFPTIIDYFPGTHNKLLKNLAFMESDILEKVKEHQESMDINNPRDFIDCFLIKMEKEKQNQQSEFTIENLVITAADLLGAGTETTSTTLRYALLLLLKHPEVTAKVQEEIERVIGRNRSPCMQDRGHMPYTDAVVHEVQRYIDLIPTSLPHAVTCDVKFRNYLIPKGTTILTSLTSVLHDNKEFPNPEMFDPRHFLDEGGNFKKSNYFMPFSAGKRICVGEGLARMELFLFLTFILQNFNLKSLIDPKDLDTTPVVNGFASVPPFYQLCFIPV

[7] = target: CYP2D6 (Homo sapiens, UniProt P10635); test: Inhibition of CYP2D6 (unknown origin) at 10 uM relative to control; type: ADME
Sequence of CYP2D6 (P10635 whole entry): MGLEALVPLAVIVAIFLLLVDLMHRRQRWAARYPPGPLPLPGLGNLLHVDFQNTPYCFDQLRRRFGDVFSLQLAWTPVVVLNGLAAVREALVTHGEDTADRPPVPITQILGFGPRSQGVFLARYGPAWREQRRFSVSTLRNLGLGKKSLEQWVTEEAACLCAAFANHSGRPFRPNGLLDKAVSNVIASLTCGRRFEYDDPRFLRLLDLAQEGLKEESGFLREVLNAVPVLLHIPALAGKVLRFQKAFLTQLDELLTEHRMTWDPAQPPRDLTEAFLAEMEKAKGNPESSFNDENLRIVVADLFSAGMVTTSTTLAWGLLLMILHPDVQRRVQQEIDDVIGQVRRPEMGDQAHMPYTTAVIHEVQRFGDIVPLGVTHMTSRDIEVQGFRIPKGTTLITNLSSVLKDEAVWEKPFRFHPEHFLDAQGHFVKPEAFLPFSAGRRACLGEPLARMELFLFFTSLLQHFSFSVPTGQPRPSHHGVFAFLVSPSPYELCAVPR

[8] = target: CYP2C9 (Homo sapiens, UniProt P11712); test: Inhibition of CYP2C9 (unknown origin) at 10 uM relative to control; type: ADME
Sequence of CYP2C9 (P11712 whole entry): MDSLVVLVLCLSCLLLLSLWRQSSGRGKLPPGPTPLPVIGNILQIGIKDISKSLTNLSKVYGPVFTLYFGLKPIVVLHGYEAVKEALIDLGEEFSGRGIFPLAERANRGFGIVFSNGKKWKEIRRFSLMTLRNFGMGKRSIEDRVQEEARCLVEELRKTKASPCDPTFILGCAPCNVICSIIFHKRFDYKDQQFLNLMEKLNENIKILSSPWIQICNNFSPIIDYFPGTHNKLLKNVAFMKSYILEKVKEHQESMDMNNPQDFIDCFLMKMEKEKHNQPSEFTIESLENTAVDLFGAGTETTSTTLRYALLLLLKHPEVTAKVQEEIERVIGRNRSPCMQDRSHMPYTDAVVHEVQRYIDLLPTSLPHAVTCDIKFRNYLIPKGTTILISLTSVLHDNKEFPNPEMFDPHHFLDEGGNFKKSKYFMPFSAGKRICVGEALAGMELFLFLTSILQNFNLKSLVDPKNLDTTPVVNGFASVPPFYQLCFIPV

[9] = Plasma protein binding in human; type: ADME, cell-free
[10] = Microsomal stability in rat liver microsomes assessed as parent compound remaining measured after 30 min; type: ADME, Microsome; conditions: 0.5 h
[11] = target: Cytochrome P450 3A4 (Homo sapiens, UniProt P08684); test: as §1; type: ADME; conditions: 10 µM
Sequence of Cytochrome P450 3A4 (P08684 whole entry): as the sequence (P08684 whole entry) above

[12] = Plasma protein binding in rat; type: ADME, cell-free
[13] = target: T1, Transthyretin; test: Stabilization of human plasma TTR assessed as inhibition of formation of high molecular weight forms of TTR with acetate buffer at pH 4 by measured at 50 uM after 72 hrs by acid-induced aggregation assay; type: cell-free
[14] = target: T1, Transthyretin; test: Stabilization of human plasma TTR assessed as increase in dimer band intensity at 50 uM measured after 72 hrs by Western blotting analysis; type: cell-free
[15] = target: T1, Transthyretin; test: Stabilization of human plasma TTR assessed as supression of low pH mediated TTR aggregate formation at 50 uM using pH 4.0 buffer
[16] = tested on: Mus musculus; test: Reduction in serum RBP4 level in mouse measured at 25 mg/kg, po after 1 hr
[17] = tested on: Mus musculus; test: Reduction in serum RBP4 level in mouse measured at 25 mg/kg, po after 2 hrs
[18] = tested on: Mus musculus; test: Effect of TTR level in po dosed mouse serum; type: functional, organism-based
[19] = target: T1, Transthyretin; test: Stabilization of human plasma TTR assessed as supression of low pH mediated TTR aggregate formation at 50 uM using pH 4 buffer; type: cell-free
[20] = Microsomal stability in human liver microsomes assessed as parent compound remaining measured after 30 min; type: ADME, Microsome; conditions: 0.5 h
[21] = Microsomal stability in human liver microsomes assessed as intrinsic clearance; type: ADME, Microsome
[22] = target: T2, Peroxisome proliferator-activated receptor gamma (Homo sapiens, UniProt P37231); test: Activity at PPARgamma (unknown origin)
T2 sequence (P37231 whole entry): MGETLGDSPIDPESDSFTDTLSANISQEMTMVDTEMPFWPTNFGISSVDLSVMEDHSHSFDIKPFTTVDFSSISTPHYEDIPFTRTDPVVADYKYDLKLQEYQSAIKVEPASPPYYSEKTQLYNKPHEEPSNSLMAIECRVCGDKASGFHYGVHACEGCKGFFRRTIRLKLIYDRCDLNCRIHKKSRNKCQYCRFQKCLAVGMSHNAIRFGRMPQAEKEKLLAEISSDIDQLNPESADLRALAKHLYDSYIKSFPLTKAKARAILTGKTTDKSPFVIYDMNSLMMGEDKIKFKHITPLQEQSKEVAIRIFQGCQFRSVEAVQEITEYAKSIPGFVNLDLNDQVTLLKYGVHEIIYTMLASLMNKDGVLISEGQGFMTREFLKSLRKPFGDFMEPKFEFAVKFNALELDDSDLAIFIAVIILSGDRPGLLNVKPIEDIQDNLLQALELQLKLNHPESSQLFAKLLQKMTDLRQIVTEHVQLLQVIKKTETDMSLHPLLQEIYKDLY

[23] = Volume of distribution at steady state in male CD-1 mouse at 2 mg/kg, iv; type: ADME, organism-based; conditions: in vivo, read-out: Vdss
Summary of the method: (§3)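 Adult male CD-1 mice, drug naïve, three per group; single 2 mg/kg IV bolus in 3% dimethylacetamide/45% PEG300/12% ethanol/40% sterile water. Compound measured in blood over time. CL is total body clearance, t1/2 is the terminal elimination phase half-life, Vss is volume of distribution at steady state. Reported as mean (SD).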

[24] = Clearance in male CD-1 mouse at 2 mg/kg, iv; type: ADME, organism-based; conditions: in vivo; summary of the method: as §3
[25] = AUClast in male CD-1 mouse at 2 mg/kg, iv; type: ADME, organism-based; parameters: route intravenous, time 0 - last, dose 2 mg/kg; conditions: in vivo
Summary of the method: (§4)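 Groups of three drug-naive adult male CD-1 mice; IV dose 2 mg/kg in 3% dimethylacetamide/45% PEG300/12% ethanol/40% sterile water; PO dose 5 mg/kg in 2% Tween 80 in 0.9% saline. Compound measured in blood; AUC_last to last quantifiable time point, AUC_INF extrapolated to infinity; Cmax is maximum observed blood concentration. Mean (SD).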

[26] = AUC (infinity) in male CD-1 mouse at 5 mg/kg, po; type: ADME, organism-based; parameters: time infinity, route oral, dose 5 mg/kg; conditions: in vivo; summary of the method: as §4
[27] = AUC in male CD-1 mouse at 2 mg/kg, iv; type: ADME, organism-based; parameters: dose 2 mg/kg; conditions: in vivo; summary of the method: as §4
[28] = target: Voltage-gated inwardly rectifying potassium channel KCNH2 (Homo sapiens, UniProt Q12809); test: Inhibition of human ERG
Sequence of Voltage-gated inwardly rectifying potassium channel KCNH2 (Q12809 whole entry): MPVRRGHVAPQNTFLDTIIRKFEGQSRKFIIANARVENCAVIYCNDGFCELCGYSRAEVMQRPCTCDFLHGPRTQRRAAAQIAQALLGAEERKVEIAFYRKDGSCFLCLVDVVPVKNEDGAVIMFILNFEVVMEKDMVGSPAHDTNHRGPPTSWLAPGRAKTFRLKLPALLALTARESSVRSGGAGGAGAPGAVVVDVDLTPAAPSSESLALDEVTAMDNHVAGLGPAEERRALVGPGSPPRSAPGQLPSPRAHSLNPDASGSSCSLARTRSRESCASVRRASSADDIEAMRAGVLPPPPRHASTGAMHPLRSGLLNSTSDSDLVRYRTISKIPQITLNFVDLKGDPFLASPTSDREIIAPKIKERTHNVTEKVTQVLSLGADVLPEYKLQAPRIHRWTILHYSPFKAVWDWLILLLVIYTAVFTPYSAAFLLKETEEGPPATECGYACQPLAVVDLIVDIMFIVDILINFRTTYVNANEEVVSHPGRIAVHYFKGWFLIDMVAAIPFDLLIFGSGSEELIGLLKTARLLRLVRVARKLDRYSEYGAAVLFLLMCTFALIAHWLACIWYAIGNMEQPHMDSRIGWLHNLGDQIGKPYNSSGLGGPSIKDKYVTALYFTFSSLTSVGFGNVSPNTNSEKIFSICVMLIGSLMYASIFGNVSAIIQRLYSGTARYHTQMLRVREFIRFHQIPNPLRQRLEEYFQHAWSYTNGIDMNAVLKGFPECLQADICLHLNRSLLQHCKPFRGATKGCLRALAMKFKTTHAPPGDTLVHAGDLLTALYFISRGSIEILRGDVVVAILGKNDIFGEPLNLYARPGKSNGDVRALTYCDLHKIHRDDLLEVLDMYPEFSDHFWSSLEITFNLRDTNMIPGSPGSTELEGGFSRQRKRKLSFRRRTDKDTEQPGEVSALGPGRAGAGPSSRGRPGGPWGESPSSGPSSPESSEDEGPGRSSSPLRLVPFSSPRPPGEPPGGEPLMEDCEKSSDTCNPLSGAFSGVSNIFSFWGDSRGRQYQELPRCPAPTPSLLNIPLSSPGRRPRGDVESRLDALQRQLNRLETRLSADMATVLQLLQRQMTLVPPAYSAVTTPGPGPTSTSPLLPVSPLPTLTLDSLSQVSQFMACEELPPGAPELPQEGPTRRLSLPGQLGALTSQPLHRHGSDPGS

[29] = Half life in male CD-1 mouse at 2 mg/kg, iv; type: ADME, organism-based; conditions: in vivo; summary of the method: as §3
[30] = AUClast in male CD-1 mouse at 5 mg/kg, po; type: ADME, organism-based; parameters: time 0 - last, route oral, dose 5 mg/kg; conditions: in vivo; summary of the method: as §4
[31] = Microsomal stability in mouse liver microsomes assessed as parent compound remaining measured after 30 min; type: ADME, Microsome; conditions: 0.5 h
[32] = tested on: Mus musculus; test: Reduction in serum RBP4 level in mouse measured at 25 mg/kg, po administered as single dose measured after 2 hrs; type: functional
[33] = Cmax in male CD-1 mouse at 5 mg/kg, po; type: ADME, organism-based; parameters: route oral, dose 5 mg/kg; conditions: in vivo; summary of the method: as §4
[34] = in vivo; conditions: male, CD-1, mouse, iv, 2 mg/kg
[35] = Half life in male CD-1 mouse at 5mg/kg, po; type: ADME, organism-based; conditions: in vivo
Summary of the method: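 Adult male CD-1 mice, drug naïve, three per group; single 5 mg/kg oral dose in 2% Tween 80 in 0.9% saline. Blood compound levels followed over time; apparent terminal-phase half-life reported as mean (SD).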

[36] = target: Cytochrome P450 2C19 (Homo sapiens, UniProt P33261); test: as §2; type: ADME; conditions: 10 µM
Sequence of Cytochrome P450 2C19 (P33261 whole entry): as the sequence (P33261 whole entry) above

[37] = tested on: Mus musculus; test: Reduction in serum RBP4 level in mouse measured at 25 mg/kg, po after 6 hrs; type: functional
Summary of the method: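 Balb/c mice given a single oral dose, 25 mg/kg, in 0.9% NaCl/2% Tween 80, with a vehicle group. […] Three to eight mice per group; mean ± SD.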

Cc1n[nH]c(C)c1N1CCN(c2cc(C(=O)O)ccc2I)CC1
IC50 [1]: 2.65 µM
IC50 [2]: 0.19 µM

Cc1ccc(C(=O)O)cc1N1CCN(c2c(C)n[nH]c2C)CC1
solubility kinetic [3]: ≥ 200 µM
inhibition at 10 µM [4]: -5.2%
IC50 [5]: > 3 µM
inhibition at 10 µM [6]: 0.06%
inhibition at 10 µM [7]: 7.34%
inhibition at 10 µM [8]: 56.2%

Cc1n[nH]c(C)c1N1CC2(CN(c3cc(C(=O)O)ccc3F)C2)C1
IC50 [5]: > 3 µM
IC50 [2]: > 30 µM

Cc1n[nH]c(C)c1N1C[C@H]2CN(c3cc(C(=O)O)ccc3F)C[C@H]2C1
IC50 [5]: > 3 µM
IC50 [2]: 2.82 µM

Cc1cc(F)c(N2CCN(c3c(C)n[nH]c3C)CC2)cc1C(=O)O
solubility kinetic [3]: ≥ 200 µM
PPB [9]: 87%
Stability [10]: 105%
inhibition (INH) [11]: 31.7%
PPB [12]: 93%
IC50 [5]: > 3 µM
inhibition at 10 µM [6]: -3%
inhibition at 10 µM [7]: 9.2%
inhibition at 10 µM [8]: 1.1%

Cc1n[nH]c(C)c1N1CCN(c2cc(C(=O)O)ccc2F)CC1 [listing 1 of 3 here]
Activity [13]: Active
Activity [14]: Active
Activity [15]: Active
inhibition [16]: Active
inhibition [17]: Active
Activity [18]: inactive
Activity [19]: Active

Cc1n[nH]c(C)c1N1CCN(c2ccc(F)c(C(=O)O)c2)CC1
IC50 [5]: > 3 µM

Cc1noc(C)c1N1CCN(c2cc(C(=O)O)ccc2F)CC1
IC50 [5]: > 3 µM

Cc1n[nH]c(C)c1N1CCN(c2cc(-c3nn[nH]n3)ccc2F)CC1
solubility kinetic [3]: ≥ 200 µM
Stability [20]: 71.4%
inhibition (INH) [11]: 18.9%
PPB [12]: 94%
CLH [21]: 18.4 µL/min/mg
IC50 [5]: > 3 µM
inhibition at 10 µM [6]: -4.8%
inhibition at 10 µM [7]: 0.8%
inhibition at 10 µM [8]: 26.3%

Cc1n[nH]c(C)c1N1CCN(c2cc(C(=O)O)ccc2F)CC1 [listing 2 of 3 here]
PPB [9]: 83%
EC50 [22]: > 30 µM
Vd [23]: 2.18 L/kg
clearance [24]: 5.9 mL/min/kg
AUC(0-t) [25]: 6210 ng·h/mL
AUC(0-inf) [26]: 16100 ng·h/mL
AUC [27]: 6240 ng·h/mL
IC50 [28]: > 30 µM
half-life [29]: 5.08 h
AUC(0-t) [30]: 16000 ng·h/mL
Stability [31]: 102%
inhibition at 10 µM [4]: -2.2%
inhibition in vivo at 25 mg/kg [32]: 66%
IC50 [5]: > 3 µM
Cmax [33]: 1560 ng/mL
C0 [34]: 1620 ng/mL
half-life [35]: 5.38 h
inhibition at 10 µM [7]: 8.1%
inhibition at 10 µM [8]: 10.4%

Cc1n[nH]c(C)c1N1CCN(c2cc(C(=O)O)ccc2Cl)CC1
solubility kinetic [3]: ≥ 200 µM
inhibition (INH) [11]: 19.5%
PPB [12]: 89%
IC50 [5]: > 3 µM
inhibition (INH) [36]: 1.85%
inhibition at 10 µM [7]: 10%
inhibition at 10 µM [8]: 25.2%

Cc1n[nH]c(C)c1N1CCN(c2cc(C(N)=O)ccc2F)CC1
IC50 [5]: > 3 µM

O=C(O)c1ccc(F)c(N2CCN(c3nn[nH]n3)CC2)c1
IC50 [5]: > 3 µM
IC50 [2]: > 30 µM

Cc1n[nH]c(C)c1N1CCN(c2cc(C(=O)O)ccc2F)CC1 [listing 3 of 3 here]
inhibition in vivo at 25 mg/kg [37]: 81%

Cc1n[nH]c(C)c1N1CCC2(CCN(c3cc(C(=O)O)ccc3F)C2)C1 (racemic)
IC50 [5]: > 3 µM
IC50 [2]: 1.08 µM

Cc1n[nH]c(C)c1N1CCN(c2cc(C(=O)O)ccc2C(F)(F)F)CC1
solubility kinetic [3]: ≥ 200 µM
PPB [9]: 86%
inhibition (INH) [11]: 14.8%
IC50 [5]: > 3 µM
inhibition (INH) [36]: 2.3%
inhibition at 10 µM [7]: 5.9%
inhibition at 10 µM [8]: 17.1%

O=C(O)c1ccc(F)c(N2CCN(c3ccccc3C(F)(F)F)CC2)c1
IC50 [5]: > 3 µM
IC50 [2]: 1.7 µM

Cc1n[nH]c(C)c1N1CCN(c2cccc(C(=O)O)c2F)CC1
IC50 [5]: > 3 µM

Cc1n[nH]c(C)c1CCCOc1cc(C(=O)O)ccc1F [ACORAMIDIS]
IC50 [5]: > 30 µM

Cc1n[nH]c(C)c1N1CCN(c2cc(F)cc(C(=O)O)c2)CC1
IC50 [5]: > 3 µM

Cc1n[nH]c(C)c1N1CCN(c2cccc(C(=O)O)c2)CC1
IC50 [5]: > 30 µM

O=C(O)c1ccc2nc(-c3cc(Cl)cc(Cl)c3)oc2c1
Activity [13]: Active
Activity [14]: Active
IC50 [5]: > 30 µM
